Assay results taken from ChEMBL document CHEMBL5724801, “EUbOPEN Chemogenomics Library - Multiplex” (2024).
Where “and” joins values, the source holds several entries; their conditions need not be identical. Equal values may be shown once.

System: U2OS
Test: Multiplex assay against U2OS
Assay type: toxicity, cell-based
Settings: human
Procedure, shortened: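 Per cents of healthy-nucleus cells form the tubulin, mitochondrial-mass and membrane-permeability phenotype values. Live cells were stained at seeding with Hoechst33342, BioTracker Green Microtubule Cytoskeleton Dye, MitoTracker Red and Annexin V Alexa Fluor 680. After compound addition they were imaged on a CQ1 microscope at 37°C and 5% CO2, and CellPathfinder machine-learning gating split them into Hoechst high-intensity objects or normal cells, normal cells into healthy, pyknosed or fragmented nuclei, and pyknosed cells into mitotic or apoptotic.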

[1] = 12 h, 1 µM, compound concentration 1 uM
[2] = 12 h, 10 µM, compound concentration 10 uM
[3] = 24 h, 1 µM, compound concentration 1 uM
[4] = 24 h, 10 µM, compound concentration 10 uM
[5] = 48 h, 1 µM, compound concentration 1 uM
[6] = 48 h, 10 µM, compound concentration 10 uM

## Oc1c(CN2CCN(c3ccccn3)CC2)cc(Cl)c2cccnc12
[1]
  Population Apoptotic (%): 95% and 100%
  Population Fragmented Nuclei (%): 24% and 16%
  Population Healthy Nuclei (%): 64% and 78%
  Population Hoechst High Intensity Objects (%): 1%
  Population Membrane Permeable-Phenotype (%): 3% and 13%
  Population Mitochondria Different-Phenotype (%): 1% and 4%
  Population Mitotic Cells (%): 4% and 0%
  Population Normal (%): 98%
  Population Pyknosed Nuclei (%): 10% and 5%
  Population Tubulin-Different-Phenotype (%): 2% and 8%
  Total Cell Count: 237 and 93
[2]
  Population Apoptotic (%): 84% and 87%
  Population Fragmented Nuclei (%): 31% and 18%
  Population Healthy Nuclei (%): 56% and 68%
  Population Hoechst High Intensity Objects (%): 2% and 1%
  Population Membrane Permeable-Phenotype (%): 12% and 6%
  Population Mitochondria Different-Phenotype (%): 28% and 35%
  Population Mitotic Cells (%): 15% and 12%
  Population Normal (%): 97% and 98%
  Population Pyknosed Nuclei (%): 11% and 13%
  Population Tubulin-Different-Phenotype (%): 8% and 11%
  Total Cell Count: 229 and 118
[3]
  Population Apoptotic (%): 88% and 100%
  Population Healthy Nuclei (%): 64% and 87%
  Population Hoechst High Intensity Objects (%): 1%
  Population Membrane Permeable-Phenotype (%): 3% and 9%
  Population Mitochondria Different-Phenotype (%): 2% and 3%
  Population Mitotic Cells (%): 11% and 0%
  Population Normal (%): 98%
  Population Pyknosed Nuclei (%): 6% and 5%
  Population Tubulin-Different-Phenotype (%): 2% and 7%
  Total Cell Count: 270 and 97
[4]
  Population Apoptotic (%): 90% and 100%
  Population Fragmented Nuclei (%): 27% and 29%
  Population Healthy Nuclei (%): 63% and 58%
  Population Hoechst High Intensity Objects (%): 4% and 3%
  Population Membrane Permeable-Phenotype (%): 10% and 9%
  Population Mitochondria Different-Phenotype (%): 14% and 40%
  Population Mitotic Cells (%): 9% and 0%
  Population Normal (%): 95% and 96%
  Population Pyknosed Nuclei (%): 9% and 12%
  Population Tubulin-Different-Phenotype (%): 7% and 6%
  Total Cell Count: 238 and 127
[5]
  Population Apoptotic (%): 94% and 87%
  Population Fragmented Nuclei (%): 25% and 14%
  Population Healthy Nuclei (%): 67% and 77%
  Population Hoechst High Intensity Objects (%): 3% and 1%
  Population Membrane Permeable-Phenotype (%): 6% and 7%
  Population Mitochondria Different-Phenotype (%): 3% and 1%
  Population Mitotic Cells (%): 5% and 12%
  Population Normal (%): 96% and 98%
  Population Pyknosed Nuclei (%): 7%
  Population Tubulin-Different-Phenotype (%): 3% and 5%
  Total Cell Count: 276 and 111
[6]
  Population Apoptotic (%): 96% and 100%
  Population Fragmented Nuclei (%): 32% and 38%
  Population Healthy Nuclei (%): 57% and 42%
  Population Hoechst High Intensity Objects (%): 2% and 4%
  Population Membrane Permeable-Phenotype (%): 11% and 12%
  Population Mitochondria Different-Phenotype (%): 19% and 41%
  Population Mitotic Cells (%): 3% and 0%
  Population Normal (%): 97% and 95%
  Population Pyknosed Nuclei (%): 10% and 19%
  Population Tubulin-Different-Phenotype (%): 7% and 8%
  Total Cell Count: 275 and 144
